Measured values from paper PMC11164214 (International Journal of Nanomedicine, 2024).

Key:
[1] = Biodistribution in mesenteric lymph nodes after oral administration; assay type: in vivo, mice
In short: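 Male ICR mice (20 ± 2 g), acclimatised 1 week. Single oral dose of 4 mg/kg DiR as free-dye solution or liposomes (dye at 8% w/w in lipid). Mice killed at 1, 2, 4 and 6 h; intestinal tracts and MLNs excised for ex vivo fluorescence imaging (means ± SD, n = 3). Dil formulations given orally at 4 mg/kg; MLNs examined by CLSM at 4 h.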

In vitro release assay = assay type: physicochemical; conditions: 37°C
In short: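 Dynamic dialysis, bag MWCO 8–14 kDa. Liposomal DHA, or DHA dispersed in 0.5% w/v carboxymethyl cellulose sodium as control. Incubated in SGF (pH 1.2) for 2 h, then SIF (pH 6.8) for 22 h, at 37 ± 0.5°C with shaking at 150 rpm. Medium sampled at 0.5–24 h and replaced with fresh medium. DHA measured by UV‒Vis after treatment in 2% NaOH:ethanol (4:1, v/v) at 60°C for 30 min; absorbance at 238 nm.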

[2] = Intestinal lymphatic transport inhibition study; assay type: in vivo, rats; conditions: CHX 3.0 mg/kg i.p. 1 h before, oral 10 mg/kg DHA
In short: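 Male Sprague-Dawley rats (200 ± 20 g) given cycloheximide 3.0 mg/kg i.p. to block chylomicron secretion. One hour later, oral DHA suspension or liposomal DHA at 10 mg/kg DHA equivalent. Plasma DHA quantified by validated HPLC‒MS/MS after ether extraction, with artemisinin as internal standard. Means ± SD, n = 4.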

CCCCCCCCCCCCCCCCCCN1/C(=C/C=C/C=C/C=C/C2=[N+](CCCCCCCCCCCCCCCCCC)c3ccccc3C2(C)C)C(C)(C)c2ccccc21.[I-] [free DiR, 1,1’-dioctadecyl-3,3,3’,3’-tetramethylindotricarbocyaine iodide]
accumulation / fluorescence signal in the MLNs (ex vivo imaging) ([1]; oral 4 mg/kg DiR): rare fluorescence signal

C[C@H]1[C@@H](O)O[C@@H]2O[C@@]3(C)CC[C@H]4[C@H](C)CC[C@@H]1[C@@]24OO3 [DHA, Dihydroartemisinin]
cumulative release rate of DHA at 12 h (In vitro release assay; SGF 2 h then SIF): 94.29%
DHA released during the first 2 h in SGF (In vitro release assay; SGF pH 1.2, 2 h): more than 65%
decrease of AUC0~8 of DHA in CHX pretreated rats [2]: little influence
decrease of Cmax of DHA in CHX pretreated rats [2]: little influence

CCCCCCCCCCCCCCCCCCN1/C(=C/C=C/C2=[N+](CCCCCCCCCCCCCCCCCC)c3ccccc3C2(C)C)C(C)(C)c2ccccc21.[O-][Cl+3]([O-])([O-])[O-] [free Dil, 1,1’-Dioctadecyl-3,3,3’,3’-tetramethylindocarbocyanine perchlorate]
red fluorescence signal in the MLNs (CLSM) ([1]; oral 4 mg/kg Dil, 4 h): negligible
